NR2E3 ag-1: NR2E3 agonists in two-hybrid cells, primary screen, cell-based, luminescence, CHO-S, Gal4-NCOR/VP16-NR2E3 | Photoreceptor-specific nuclear receptor (Homo sapiens), Q9Y5X4 | inhibition of corepressor binding, % at 3.98 µM | AID 602229, 2012 | 360,000 compounds, 0.35% hits | luciferase;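 active = inhibition above the mean of all tested compounds plus 3 SD, cut at about 70% in these data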;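 note: 0% = DMSO with NR2E3 transfected cells and 100% = cells lacking NR2E3 construct; higher means lower luciferase signal from less NR2E3 corepressor binding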
DAX1 inh-1: DAX1 (NR0B1) inhibitors on StAR promoter, primary screen, cell-based, luminescence, SF-1 (NR5A1), full-length DAX-1. inhibition, % at 6.8 µM. 370,000 compounds, 1.1% hits. HEK293T StAR-luciferase reporter, SF-1/DAX-1 repression relief;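 active = inhibition above the mean over all tested compounds plus 3 SD, cut at about 3.6% in these data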;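 note: 0% = DAX-1 cells with DMSO and 100% = cells lacking DAX-1 with DMSO; higher inhibition means more luminescence from relief of DAX-1 repression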
GASC-1 inh: inhibitors of GASC-1 histone demethylase, primary screen, biochemical, fluorescence, DELFIA europium; Lysine-specific demethylase 4C (Homo sapiens), Q9H3R0; GST-JMJD2C(1-420) H3K9me3 demethylation; inhibition, % at 2.35 µM; 330,000 compounds, 0.069% hits;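 active = more than half of a compound's replicate wells show inhibition beyond 50%, single wells judged on their own value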;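 note: signal counts dimethyl H3K9 product captured on neutravidin plate; 0% = median of DMSO wells and 100% = 0.3 times that DMSO median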
SMARCA2 activ: SMARCA2 (BRM) function activators, primary screen, cell-based, luminescence, high throughput | 370,000 compounds, 1% hits | MG213 cells, MMTV-luciferase reporter, dexamethasone, overnight | AID 652017, 2013 | activation, % at 9.1 µM; in the data active = activation above about 7.8%;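 note: 0% = vehicle wells and 100% = reference activator wells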
NR2E3 ag-2: inhibitors of NR2E3-RetCOR corepressor binding, primary screen, NR2E3 agonist project, biochemical, TR-FRET, GST-NR2E3, biotin-RetCOR. Photoreceptor-specific nuclear receptor (Homo sapiens), Q9Y5X4. AID 2300, 2010. 320,000 compounds, 0.12% hits. inhibition of corepressor binding, % at 4.78 µM. 1536-well;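 active = percent inhibition above the cutoff of mean plus 3 SD of all tested compounds, set per screening campaign, cut at about 20% in these data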;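 note: 0% = DMSO wells and 100% = biotin wells as full block of FRET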
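Material: NR2E3–RetCOR corepressor complex / Amount: 1.35 nM GST-NR2E3 / Medium: Tris pH 7.5 / Compound: single nominal compound dose of 4.8 µM / Incubation: 5 h at 4 °C / Technique: TR-FRET, Eu(K)-anti-GST donor, streptavidin-D2 acceptor, ex 340, em 617/671 nm / Read-out basis: percent loss of FRET ratio relative to control wells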
DAX1 inh-2: DAX1 (NR0B1) inhibitors, primary screen, cell-based, HEK293, Gal4-DAX1, luciferase luminescence | Nuclear receptor subfamily 0 group B member 1 (Homo sapiens), P51843 | HEK293 Gal4-DAX1 luciferase reporter | inhibition, % at 6.75 µM | 340,000 compounds, 0.99% hits | AID 504766, 2011;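 active = inhibition above the mean over all tested compounds plus 3 SD, cut at about 4.2% in these data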;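 note: 0% = DAX1-transfected cells with DMSO and 100% = empty-vector control cells with DMSO; inhibition shows as a rise in luminescence from relieved DAX1 repression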
Target sequence (P51843 207-470 limits assumed): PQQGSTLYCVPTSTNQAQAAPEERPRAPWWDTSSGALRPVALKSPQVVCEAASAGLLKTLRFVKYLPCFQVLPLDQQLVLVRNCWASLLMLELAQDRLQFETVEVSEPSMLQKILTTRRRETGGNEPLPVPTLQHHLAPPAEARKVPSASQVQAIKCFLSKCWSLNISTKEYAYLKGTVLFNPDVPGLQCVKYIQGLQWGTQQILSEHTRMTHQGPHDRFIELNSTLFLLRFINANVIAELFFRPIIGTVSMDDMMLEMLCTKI
DAX1 conf: DAX1 (NR0B1) inhibitors relieving SF-1 repression, confirmation, cell-based, luminescence, HEK293T, full-length DAX-1, SF-1 activated StAR promoter; AID 652134, 2013; 2,400 compounds, 87% hits; HEK293T StAR-promoter luciferase reporter, SF-1/DAX-1 repression; inhibition, % at 6.8 µM; shares compounds with DAX1 inh-1;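 active = inhibition above the average of every tested compound plus 3 SD, cut at about 3.8% in these data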;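 note: 0% = DAX-1 cells with DMSO and 100% = no DAX-1 control cells with DMSO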
Target sequence (P51843 whole entry, looked up): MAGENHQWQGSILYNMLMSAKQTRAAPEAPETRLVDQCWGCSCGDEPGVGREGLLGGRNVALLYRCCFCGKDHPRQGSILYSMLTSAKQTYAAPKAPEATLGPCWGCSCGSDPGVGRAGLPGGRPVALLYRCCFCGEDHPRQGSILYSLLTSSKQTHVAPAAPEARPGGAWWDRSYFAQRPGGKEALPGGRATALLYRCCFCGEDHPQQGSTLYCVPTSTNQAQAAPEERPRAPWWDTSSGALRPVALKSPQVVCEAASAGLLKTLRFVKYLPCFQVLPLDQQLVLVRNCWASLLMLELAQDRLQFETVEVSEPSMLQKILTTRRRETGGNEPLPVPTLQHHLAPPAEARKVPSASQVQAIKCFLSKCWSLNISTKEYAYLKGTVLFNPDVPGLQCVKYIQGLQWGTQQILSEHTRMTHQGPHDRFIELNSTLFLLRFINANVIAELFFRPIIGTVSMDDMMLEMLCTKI
SF1 mutant ctr: StAR reporter signal changes without DAX1, counter-screen for DAX1 inhibitor project, cell-based, luminescence, AF-2 mutant SF-1, transactivation; shares compounds with DAX1 inh-1; HEK293 StAR-luciferase, SF-1 AF2 mutant; inhibition, % at 6.8 µM; 2,400 compounds, 78% hits; AID 652136, 2013;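 active = inhibition above the mean of all tested compounds plus 3 SD, cut at about 3% in these data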;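 note: 0% = DAX-1 transfected cells with DMSO and 100% = cells without DAX-1 with DMSO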
Numbers without * were called inactive; ? = inconclusive; . = no result shown; + = active, no number. Shown are actives, neighbours in structure and some others; about 3.2% of the full set was active somewhere.

SMILES	NR2E3 ag-1	DAX1 inh-1	GASC-1 inh	SMARCA2 activ	NR2E3 ag-2	DAX1 inh-2	DAX1 conf	SF1 mutant ctr
Cc1ccc(OCc2cc(C(=O)N(CCO)Cc3cccs3)no2)cc1C	-48.1	5.1*	11.7	3.4	3.4	2.7	6.1*	3.7*
O=C(Nc1ccc(Br)cc1)NC1CCCCCCC1	-137.7	5.1*	-19.5	4.5	-1.8	1.9	9.1*	6.0*
O=C(CN1CCN(c2nc(-c3ccccc3)cs2)CC1)Nc1ccc(Cl)c(Cl)c1	.	-0.1	.	-3.5	.	.	.	.
CCN(CC)S(=O)(=O)c1ccc(C(=O)NCC2(N3CCOCC3)CCCCC2)cc1	-2.1	4.6*	-2.1	0.2	-1.4	0.3	3.2	2.1
COc1ccc(Cl)c(-c2cc(C(=O)Nc3ccccc3)[nH]n2)c1	-69.1	7.0*	.	-0.9	.	.	6.7*	5.2*
O=C(Nc1ccc2c(c1)OCO2)OC1CCC12CCC(c1ccccc1)CC2 (stereo not drawn)	.	0.5	.	-2.3	.	.	.	.
O=C(/C=C/c1ccc([N+](=O)[O-])cc1)NCc1ccccn1	11.0	-0.9	1.1	1.1	-2.4	-0.5	.	.
CC(=O)Oc1ccc(C(=O)NCCc2ccccc2)cc1	-105.5	7.2*	-1.6	3.5	1.9	0.6	12.4*	5.3*
Cc1ccc2nc(-c3ccc(NC(=O)COC(=O)c4ccc(=O)[nH]c4)cc3)sc2c1	-117.3	8.4*	-1.8	2.5	-5.4	0.9	14.4*	8.5*
O=C(Nc1ccc2c(c1)OCO2)Nc1ccccc1F	-142.6	10.8*	3.3	3.5	-2.4	-0.1	12.5*	6.9*
CCOC(=O)c1c(C)[nH]c(N=Nc2ccc(C)cc2)c1C	-167.0	4.9*	1.9	-1.1	6.2	3.9	12.4*	6.0*
Cc1ccc(CONC(=O)c2ccc(C)cc2)cc1	-135.8	5.9*	-9.3	1.6	1.8	2.9	5.9*	3.5*
Cc1ccc(NC(=O)c2ccc(-c3cc(Cl)ccc3Cl)o2)c(C)c1	-24.0	5.9*	.	0.3	.	.	3.3	0.8
CCn1c(COc2cccc3cccnc23)nnc1SCC(=O)OC	-8.4	0.2	-9.5	0.4	-3.0	0.3	.	.
Cc1ccc(-c2nnc(SCC(=O)Nc3nccs3)n2N)cc1	-27.2	0.2	-7.9	-4.0	0.1	3.5	.	.
CCOC(=O)c1csc(NC(=O)C2=COCCO2)n1	-109.1	7.0*	15.3	4.7	-0.5	2.8	9.0*	7.1*
O=C(Nc1ccc2c(c1)OCCO2)c1cc2ccccc2o1	-151.6	5.7*	-13.2	2.3	3.4	0.0	20.1*	8.3*
Nc1nc2ccccc2n1S(=O)(=O)c1ccccc1	-4.2	4.8*	.	-5.4	.	.	1.6	1.1
CC(=O)c1cccc(NC(=O)c2cnn3ccccc23)c1	-56.5	5.6*	-8.2	1.2	-1.9	1.2	6.5*	5.2*
C=CCN(CC#Cc1ccccc1)Cc1ccc(OC)cc1OC	.	-1.6	.	0.1	.	.	.	.
CCCCOCCCNC(=O)C[C@H]1C[C@@]2(C(=O)OC)C(=C[C@H](C(C)C)O[C@@H]2C2CC2)N(Cc2ccc3c(c2)OCO3)C1=O	.	-0.1	.	-2.9	.	.	.	.
CCOC(=O)C1CCCN(Cc2nc3ccc([N+](=O)[O-])cc3c(=O)n2-c2ccc(OC)cc2OC)C1 (stereo not drawn)	-28.6	-0.2	7.6	7.0	-1.1	1.2	.	.
CC(=O)NCCC(=O)Nc1ccc(F)cc1C	6.1	0.1	2.2	-2.4	-1.6	-0.5	.	.
Cc1ccc(NC(=S)NC(=O)C2CCCCC2)c(Br)c1	-190.8	9.8*	-1.8	1.0	.	2.7	7.8*	7.2*
Cc1cc(NC(=O)NC(=O)c2ccccc2F)no1	-75.0	5.2*	-7.2	1.8	2.4	1.3	8.7*	2.5
SMILES	NR2E3 ag-1	DAX1 inh-1	GASC-1 inh	SMARCA2 activ	NR2E3 ag-2	DAX1 inh-2	DAX1 conf	SF1 mutant ctr
CCOC(=O)c1csc(NC(=O)c2cccs2)n1	-187.9	8.7*	1.4	0.8	-2.3	1.5	10.4*	6.7*
Cn1c(=O)cc(SCC(=O)Nc2ccccn2)c2ccccc21	.	0.6	37.6	-0.8	-7.4	.	.	.
C/C=C/C(=O)N1CCC(C(=O)NC2CCCc3ccccc32)CC1 (stereo not drawn)	.	0.2	.	-5.5	.	.	.	.
COc1ccc(OC)c(N=c2oc3cc(O)ccc3cc2C(N)=O)c1	-46.0	-0.7	?	3.6	1.1	-0.4	.	.
Cc1csc2c(N3CCN(C(=O)Nc4ccccc4)CC3)ncnc12	10.5	-0.4	-13.3	-3.6	-0.3	-2.6	.	.
Cc1ccc(-c2nn(-c3ccccc3)cc2C(=O)N2CCN(C3CCS(=O)(=O)C3)CC2)cc1 (stereo not drawn)	2.9	-1.1	17.6	0.0	4.2	0.9	.	.
Cc1c(C(=O)N/N=C/c2ccccc2Cl)[nH][nH]c1=O	.	1.2	.	0.5	.	.	.	.
COC(=O)C1CN(Cc2ccccc2)CCS(=O)(=O)N1Cc1ccc(F)cc1 (stereo not drawn)	.	-0.7	.	-0.4	.	.	.	.
CCOC(=O)c1c(C)[nH]c(C(=O)OCC(=O)c2ccccc2)c1C	-136.0	12.6*	1.2	5.2	1.8	2.1	9.8*	4.9*
Clc1ccc(CSc2nnc(-c3cccs3)o2)cc1Cl	.	-1.2	.	4.0	.	.	.	.
CCCOc1ccc(F)cc1-c1cc(C(=O)NCc2cc(C(F)(F)F)cc(C(F)(F)F)c2)[nH]n1	2.4	.	.	.	.	.	.	.
CCOC(=O)/C(C#N)=C/c1c(Oc2cccc(C)c2)nc2ccccn2c1=O	1.1	-0.7	-3.6	-2.7	0.7	-0.3	.	.
COC(=O)c1ccc(C(=O)OC)c(NC2=NS(=O)(=O)c3ccccc32)c1	7.5	-0.2	-4.1	1.4	-0.8	0.4	.	.
O=C1c2ccccc2C(c2nnnn2Cc2ccccc2)N1CCc1ccccc1F (stereo not drawn)	-115.6	9.2*	.	4.9	.	.	-3.6	-0.6
Cc1ccc(C(=O)Nc2ncccc2O)o1	-47.3	6.0*	-0.3	1.5	3.3	2.9	5.4*	1.4
COC(=O)[C@]12C[C@H](CC(=O)NCc3cccc(C(F)(F)F)c3)C(=O)N(Cc3ccc(Cl)cc3Cl)C1=C[C@H](C(C)C)O[C@@H]2C1CC1	.	-0.7	.	-1.9	.	.	.	.
CC(=O)c1sc(NC(=O)c2ccccc2F)nc1C	-101.2	5.4*	-2.9	-0.5	-1.1	-0.4	12.9*	6.4*
COC(=O)[C@]12C[C@H](CC(=O)N3CCC(c4ccccc4)CC3)C(=O)N(Cc3ccc(Cl)cc3Cl)C1=C[C@H](C(C)C)O[C@@H]2C1CC1	.	0.7	.	-2.9	.	.	.	.
O=C(NCc1nnc2c(C(F)(F)F)cc(Cl)cn12)c1ccc(Br)o1	-19.5	0.1	-1.3	-3.4	0.3	0.6	.	.

Assay outcomes (PubChem BioAssay)
